This is an account of results in PMC6300136 (Cancer chemotherapy and pharmacology, 2011).

Data set [1] relates to tumor cell growth. As to conditions: inhibition of tumor cell growth in vitro; cited from earlier work.
The nature of data set [2]: Plasma ultrafiltrate pharmacokinetics of satraplatin. It is filed as in vivo, rhesus monkeys (Macaca mulatta). The method in brief: (§1)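 Five adult male rhesus monkeys (7.3–14.9 kg) were fasted ≥6 h before and 2 h after dosing and given IV ondansetron 0.1 mg/kg (max 2 mg) beforehand. A single dose of test compound, 6 mg/kg (human equivalent 120 mg/m2) in 5% DMSO/0.9% saline, was infused over 1 h through a central venous catheter, with IV fluid hydration during and after.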

The format of data set [3] is in vivo, rhesus monkeys (Macaca mulatta). The method, boiled down:
as §1

A short description of data set [4]: Tolerability of a single IV dose of satraplatin in non-human primates. It counts as in vivo, rhesus monkeys (Macaca mulatta). Conditions: single 120 mg/m^2 (6 mg/kg) IV dose over 1 h in NHP. The method in brief: as §1
Data set [5] in a line: Stability of satraplatin spiked plasma at room temperature. It counts as in vitro ADME.
For data set [6] the following is noted: cited from earlier work.
For data set [7] the following is noted: brain microdialysis in the same NHP model; cited from earlier work.
For data set [8] the following is noted: carboplatin administration every 4 weeks; cited from earlier work.
For data set [9] the following is noted: cited from earlier work. The source holds these as a separate data set.
[10] abbreviates: plasma UF, individual animal, 6 mg/kg IV over 1 h, 6 mg/kg.
The mark [11] stands for this setting: CSF from intralumbar catheter, animal 1, 6 mg/kg IV over 1 h.

Each structure is given as a SMILES string. Where “and” joins values, the source holds several entries; their conditions need not be identical. Identical values can stand only once. Entries after “also recorded” stand apart in the source; their conditions may differ. Like-named read-outs stand apart in the source and are kept apart here.

In the case of `N.NC1CCCCC1.[Cl-].[Cl-].[Pt+2]` [JM-118], in data set [1], the “potency relative to parent drug satraplatin” value is listed as “up to 16 fold”.

As usually defined, the Tmax is the time from dosing to the highest level. The Cmax is the maximum level reached in the sampled fluid or tissue. The half-life is the time needed for the level to fall by half in the phase considered. For the molecule `CC(=O)[O][Pt]([NH2])([Cl])([Cl])([NH]C1CCCCC1)[O]C(C)=O` [Satraplatin, (OC-6–43)-bis(acetato)amminedichloro(cyclohexylamine)platinum], the “AUC0–24h in NHP after IV relative to humans at equivalent oral doses” value in [2] (plasma UF exposure, NHP IV versus human oral) was “approximately 20 fold”. In addition, the Tmax in data set [2] (plasma UF, individual animal, 6 mg/kg (120 mg/m^2) IV over 1 h, time after start of infusion, 6 mg/kg) was 1.1 h and 1.0 h and 0.5 h; in data set [3] (setting [11]), 1.1 h. The “AUC0–48h” value in data set [2] (setting [10]) was 33.2 µM·h and 27.4 µM·h and 22.6 µM·h and 29.2 µM·h; in data set [3] (CSF, individual animal, 6 mg/kg IV over 1 h, 6 mg/kg), 2.43 µM·h and 1.26 µM·h and 0.49 µM·h and 1.14 µM·h. Further, the Cmax in [2] (setting [10]) is 10.6 µM and 10.4 µM and 5.7 µM and 6.9 µM and 8.3 µM; in [3] (setting [11]) it was 0.62 µM; in data set [3] (read-out: Cmax, median (range), CSF, median (range) of NHP), 0.09 µM. The Cl in data set [2] (plasma UF, individual animal, dose/AUC0–inf, 6 mg/kg IV over 1 h) was 5.67 mL/min/kg and 5.17 mL/min/kg and 6.17 mL/min/kg and 6 mL/min/kg. Further, the T½ in [2] (plasma UF, individual animal, terminal half-life, 6 mg/kg IV over 1 h, 6 mg/kg) was 13.4 h and 19.5 h and 18.8 h and 17.4 h and 25 h. Also, the “Cl, median (range)” value in [2] (plasma UF, median (range) of 5 NHP) is on record as 0.36 (0.31–0.37) l/h/kg. For the same molecule, the “AUC0–48h, median (range)” value is on record as 29.2 (22.6–33.2) μM h in [2] (plasma UF, median (range) of 5 NHP, 6 mg/kg IV over 1 h) and 1.2 (0.49–2.43) μM h in [3] (CSF, median (range) of NHP). For the same molecule, the “Tmax, median (range)” value in [2] (plasma UF, median (range) of 5 NHP, 6 mg/kg IV over 1 h, after start of infusion) is on record as 1.0 (0.5–1.1) h. Also, in data set [2] (plasma UF, median (range) of 5 NHP, extrapolated to infinity), the “AUC0–inf, median (range)” value is given as 32.1 (24.7–38.2) μM h. Besides, the “T½, median (range)” value in data set [2] (plasma UF, median (range) of 5 NHP, terminal half-life) is reported as 18.8 (13.4–25) h. Further, the “Ratio AUC0–48h CSF: AUC0–48h plasma UF” value in data set [3] (CSF penetration, individual animal, 6 mg/kg IV over 1 h, 6 mg/kg) is 7.4% and 4.6% and 2.2% and 3.9%. Also, in data set [3] (CSF, median, unit as printed in the results text), the “AUC0–48 for CSF, median (range)” value worked out at 1.2 µM. For the same molecule, in [3] (median (range) of NHP), the “CSF penetration (Ratio AUC0–48h CSF: AUC0–48h plasma UF), median (range)” value is 4.3 (2.2–7.4) %. In data set [4], the Tolerability entry is “well tolerated; also recorded: no adverse clinical or laboratory sequelae”. In addition, the “stability of spiked plasma” value in data set [5] was “at least 2 h”. The accumulation factor in data set [6] (daily dosing in clinical trials) is on record as not above 4.1. For the same molecule, the half-life in data set [6] (human phase I trials after oral dosing, mean) is 7 h.

With `N.N.O=C([O-])C1(C(=O)[O-])CCC1.[Pt+2]` [carboplatin], the CNS penetration in data set [7] is listed as less than 5%. In addition, in data set [8], the incidence of anaphylaxis was not above 22%. Besides, the CSF penetration in data set [9] (non-human primate model) is 2.6%.

As to `N.N.[Cl][Pt][Cl]` [cisplatin], the CSF penetration in data set [9] (in vivo) is 3.7%.
